Assay [1] in a line: Her2 expression decrease, cell viability multiplex – SKBR3 breast tumor cells, AlphaScreen, ATP viability, primary screen (AID 461).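 For Her2 level: lower value means less Her2 protein in the cells.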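 For viability: percent of carrier control wells set as 100% viability.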 Particulars: SKBR3 Her2 protein level, 18-24 h, measured here: SKBR3 viability, ATP luminescence, at 10 µM.
Assay [2] addresses Receptor tyrosine-protein kinase erbB-2 (Homo sapiens) (UniProt P04626). Described as above. To be noted: 18-24 h, at 10 µM, stronger effect = lower value.
Assay [3] can be described thus: reduced viability of SK-BR-3 breast cancer cells – cell-based, 24 h, human, pilot screen (AID 572;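 active = viability at or below 10% of carrier control in both of two separate runs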;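 note: compound exposure lasted between 18 and 24 h rather than exactly 24 h; 100% = carrier-treated control wells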). Particulars: SK-BR-3 viability, CellTiter-Glo luminescence, at 10 µM, stronger effect = lower value. (In general: In ATP-based viability assays light output follows the ATP content of the culture.)
A short description of assay [4]: HUVEC growth inhibition – cell-based, human, primary screen (AID 575;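 active = viability at or below 30% in both replicate assays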;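 note: 100% = median of untreated cell wells with 0.1% DMSO on each plate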). To be noted: HUVEC proliferation, CellTiter-Glo luminescence, 72 h; at 10 µM; stronger effect = lower value. A digest of the protocol:
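Timing: 72 h treatment at 37 °C; material: HUVEC primary cells; technique: CellTiter-Glo luminescence measuring cellular ATP; controls: vehicle and MePR control wells; measure: percent of median DMSO-control luminescence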

The nature of assay [5]: H69AR cell proliferation blockers – human, duplicate replicates, primary screen (AID 580;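 active = viability at or under a set limit in both replicates, limit being median viability minus 3 SD, cut at about 48% in these data, passing the limit was not always enough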;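 note: 100% = mean luminescence of untreated wells and 0% = no signal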). To be noted: H69AR lung tumor cells viability, ATP luminescence, 72 h; at 10 µM; stronger effect = lower value.
Assay [6] in a line: MRP1 drug-resistance reversers in H69AR cells – cell-based, doxorubicin co-treatment, pilot screen (AID 601;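 active = viability loss from added drug above about 55%, and viability with drug at most 40%, in both replicates, limit read from the data, passing the limit was not always enough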). Particulars: CellTiter-Glo, 72 h, at 10 µM; for differential viability (reversal): stronger effect = higher value.
Assay [7] is described as follows: yeast transport mutant growth inhibition pilot in 384-well plates, post-Golgi transport modulator project (AID 636; in the data active = inhibition above about 31%). To be noted: absorbance 615 nm, about 18 h, stronger effect = higher value.
The nature of assay [8]: growth suppression of yeast trafficking mutant, preliminary HTS, modulators of trafficking downstream of Golgi apparatus project, 1536-format plate, OD 615 nm (AID 637; in the data active = inhibition above about 30%). Particulars: yeast transport mutant growth, absorbance 615 nm, 18 h; stronger effect = higher value.
[9] abbreviates: H69AR cells + 2 uM doxorubicin, measured here: viability with 2 uM doxorubicin, stronger effect = lower value.
Setting [10] is: H69AR cells, compound alone cytotoxicity.

Consider 16 molecules from PubChem BioAssay.

SMILES strings stand for the structures. The source made the active and inactive calls.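 Rule for the calls, unless noted: active = Her2 level under about 52% in both replicate screens, with viability over 70% of control (limit read from the data); inconclusive = Her2 under the limit in one screen only, or viability under 70%; inactive = Her2 level above the set limit.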

Receptor tyrosine-protein kinase erbB-2 (Homo sapiens), sequence (P04626 whole entry, looked up): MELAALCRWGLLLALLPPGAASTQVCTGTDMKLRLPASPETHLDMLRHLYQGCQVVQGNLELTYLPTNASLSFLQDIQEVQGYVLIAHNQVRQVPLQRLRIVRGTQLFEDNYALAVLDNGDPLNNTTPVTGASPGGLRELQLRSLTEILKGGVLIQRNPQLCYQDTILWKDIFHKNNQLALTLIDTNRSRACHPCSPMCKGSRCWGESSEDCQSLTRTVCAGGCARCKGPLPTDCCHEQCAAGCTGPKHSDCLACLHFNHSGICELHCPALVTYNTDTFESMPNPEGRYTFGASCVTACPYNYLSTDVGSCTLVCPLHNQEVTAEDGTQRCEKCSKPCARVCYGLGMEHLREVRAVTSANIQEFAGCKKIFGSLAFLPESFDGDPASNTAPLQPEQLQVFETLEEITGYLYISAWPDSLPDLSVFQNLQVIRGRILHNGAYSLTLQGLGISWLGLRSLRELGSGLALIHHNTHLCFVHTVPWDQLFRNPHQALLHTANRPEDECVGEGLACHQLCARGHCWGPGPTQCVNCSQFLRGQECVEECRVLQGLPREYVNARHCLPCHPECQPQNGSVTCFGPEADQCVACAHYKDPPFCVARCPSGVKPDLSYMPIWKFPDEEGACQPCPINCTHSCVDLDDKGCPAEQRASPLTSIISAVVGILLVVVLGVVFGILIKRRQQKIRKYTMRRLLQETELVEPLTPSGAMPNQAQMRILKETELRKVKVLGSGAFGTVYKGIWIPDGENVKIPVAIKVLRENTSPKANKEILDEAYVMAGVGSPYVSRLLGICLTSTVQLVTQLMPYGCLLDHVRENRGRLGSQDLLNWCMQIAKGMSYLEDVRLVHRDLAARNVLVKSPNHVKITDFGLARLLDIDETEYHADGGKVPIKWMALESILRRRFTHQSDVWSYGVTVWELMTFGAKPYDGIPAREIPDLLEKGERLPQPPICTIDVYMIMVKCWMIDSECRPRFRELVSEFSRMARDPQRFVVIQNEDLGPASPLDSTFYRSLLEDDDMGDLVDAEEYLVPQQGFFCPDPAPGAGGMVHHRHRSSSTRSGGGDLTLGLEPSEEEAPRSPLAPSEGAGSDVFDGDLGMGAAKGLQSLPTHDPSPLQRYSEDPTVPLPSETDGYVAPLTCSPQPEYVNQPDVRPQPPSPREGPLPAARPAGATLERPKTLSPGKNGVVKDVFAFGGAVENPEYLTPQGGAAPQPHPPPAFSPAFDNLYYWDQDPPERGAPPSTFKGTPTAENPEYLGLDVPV

In the case of `CC(=O)Nc1ccc(S(=O)(=O)N2CCC(NC(C)=O)(c3cccc(F)c3)CC2)cc1`, the viability in assay [1] was 89%; in assay [3] it was 89% (inactive); in assay [4], 100% (inactive); in assay [5] it was 104% (inactive); in assay [6] (setting [9]), 90.5%; in assay [6] (setting [10]) it was 104%. In assay [2], the Her2 level is 79% (inactive). For the same molecule, in assay [6] (H69AR cells + 2 uM doxorubicin), the differential viability (reversal) was 13% (inactive). The inhibition in assay [7] was -6.89% (inactive); in assay [8], 0.82% (inactive).

As to `O=C(OCc1ccc2c(c1)OCO2)c1ccc(S(=O)(=O)N2CCCCC2)cc1`, the viability in assay [1] was 75.5%; in assay [3] it was 75.5% (inactive); in assay [4], 57.9% (inactive); in assay [5], 81.9% (inactive); in assay [6] (setting [9]), 81.3%; in assay [6] (setting [10]) it was 81.9%. In assay [2], the Her2 level is 84% (inactive). Also, the differential viability (reversal) in assay [6] (H69AR cells + 2 uM doxorubicin) is 0.615% (inactive). The inhibition in assay [7] is -0.77% (inactive); in assay [8], -2.5% (inactive).

As to `c1ccc(-c2ccccc2OCCn2cncn2)cc1`, the viability in assay [1] was 93%; in assay [3], 93% (inactive); in assay [4] it was 104% (inactive); in assay [5], 99.8% (inactive); in assay [6] (setting [9]) it was 83.9%; in assay [6] (setting [10]) it was 99.8%. In addition, in assay [2], the Her2 level was 79% (inactive). Also, the differential viability (reversal) in assay [6] (H69AR cells + 2 uM doxorubicin) was 15.9% (inactive). The inhibition in assay [7] is -5.41% (inactive); in assay [8] it was 0.98% (inactive).

As for `C/C(N)=C(/C#N)C(=O)COC(=O)COc1ccc(Cl)cc1`, the viability in assay [1] is 93%; in assay [3] it was 93% (inactive); in assay [4], 98% (inactive); in assay [5] it was 91.9% (inactive); in assay [6] (setting [9]), 97.7%; in assay [6] (setting [10]), 91.9%. Moreover, in assay [2], the Her2 level is 100% (inactive). In assay [6] (H69AR cells + 2 uM doxorubicin), the differential viability (reversal) was -5.87% (inactive). Moreover, the inhibition in assay [7] was -7.07% (inactive); in assay [8] it was -5.08% (inactive).

Take `COc1ccc(CC(=O)Nc2c3c(nn2-c2cccc(Cl)c2)CS(=O)(=O)C3)cc1`: the viability in assay [1] was 84.5%; in assay [3] it was 84.5% (inactive); in assay [4], 104% (inactive); in assay [5], 90.2% (inactive); in assay [6] (setting [9]), 89.1%; in assay [6] (setting [10]) it was 90.2%. In assay [2], the Her2 level is 89% (inactive). In assay [6] (H69AR cells + 2 uM doxorubicin), the differential viability (reversal) is 1.1% (inactive). For the same molecule, the inhibition in assay [7] is -6.8% (inactive); in assay [8], 3.06% (inactive).

As to `O=C(COc1cccc(Oc2ccccc2)c1)Nc1ncccn1`, the viability is 99.5% in assay [1]; 99.5% (inactive) in assay [3]; 110% (inactive) in assay [4]; 94.3% (inactive) in assay [5]; 87.5% in assay [6] (setting [9]); 94.3% in assay [6] (setting [10]). For the same molecule, the Her2 level in assay [2] is 106% (inactive). Also, in assay [6] (H69AR cells + 2 uM doxorubicin), the differential viability (reversal) is 6.76% (inactive). Further, the inhibition in assay [7] was -3.9% (inactive); in assay [8], -3.81% (inactive).

As for `CCOC(=O)c1cccc(NC(=O)CSc2nc3ccccc3c(=O)n2CC)c1`, the viability is 87% in assay [1]; 87% (inactive) in assay [3]; 65% (inactive) in assay [4]; 71.1% (inactive) in assay [5]; 67% in assay [6] (setting [9]); 71.1% in assay [6] (setting [10]). The Her2 level in assay [2] was 79% (inactive). The differential viability (reversal) in assay [6] (H69AR cells + 2 uM doxorubicin) is 4.1% (inactive). Besides, the inhibition is -3.95% (inactive) in assay [7] and 0.48% (inactive) in assay [8].

With `CCOC(=O)CNC(=O)CSc1nc(N)cc(N)n1`, the viability in assay [1] was 92%; in assay [3] it was 92% (inactive); in assay [4] it was 113% (inactive); in assay [5], 96.7% (inactive); in assay [6] (setting [9]) it was 96.6%; in assay [6] (setting [10]) it was 96.7%. In addition, the Her2 level in assay [2] was 96% (inactive). In assay [6] (H69AR cells + 2 uM doxorubicin), the differential viability (reversal) is 0.07% (inactive). The figures for the inhibition in assay [7] and in assay [8] were -4.27% (inactive) and -9.84% (inactive), respectively.

As to `C=CCn1c(SCC(=O)Nc2ccccc2OC)nnc1-c1ccco1`, the viability is 95% in assay [1]; 95% (inactive) in assay [3]; 95.2% (inactive) in assay [4]; 67.7% (inactive) in assay [5]; 84.5% in assay [6] (setting [9]); 67.7% in assay [6] (setting [10]). Further, the Her2 level in assay [2] is 89.5% (inactive). In addition, the differential viability (reversal) in assay [6] (H69AR cells + 2 uM doxorubicin) is -16.8% (inactive). Further, the values for the inhibition in assay [7] and in assay [8] were -4.67% (inactive) and 2.9% (inactive), respectively.

Turning to `C=CCn1c(SCc2ccc(C#N)cc2)nnc1-c1cccc(Cl)c1`, the viability in assay [1] was 95.5%; in assay [3] it was 95.5% (inactive); in assay [4], 102% (inactive); in assay [5], 80.2% (inactive); in assay [6] (setting [9]) it was 84%; in assay [6] (setting [10]) it was 80.2%. For the same molecule, in assay [2], the Her2 level was 86% (inactive). In assay [6] (H69AR cells + 2 uM doxorubicin), the differential viability (reversal) was -3.84% (inactive). Moreover, the inhibition in assay [7] is -2.21% (inactive); in assay [8], -0.17% (inactive).

For the molecule `O=C(COC(=O)CSc1nnc(-c2ccc(Cl)cc2)o1)NCc1ccc2c(c1)OCO2`, the viability in assay [1] is 98%; in assay [3], 98% (inactive); in assay [4], 90.8% (inactive); in assay [5] it was 104% (inactive); in assay [6] (setting [9]), 100%; in assay [6] (setting [10]) it was 104%. Moreover, the Her2 level in assay [2] is 84% (inactive). Further, the differential viability (reversal) in assay [6] (H69AR cells + 2 uM doxorubicin) is 3.27% (inactive). In addition, the figures for the inhibition in assay [7] and in assay [8] were -4.19% (inactive) and 0.79% (inactive), respectively.

On to `CCOC(=O)c1c(N)sc(C(=O)N2CCOCC2)c1C`, for which the viability in assay [1] is 127%; in assay [3] it was 127% (inactive); in assay [4], 103% (inactive); in assay [5], 98.9% (inactive); in assay [6] (setting [9]), 97.6%; in assay [6] (setting [10]), 98.9%. Also, the Her2 level in assay [2] was 115% (inactive). Also, the differential viability (reversal) in assay [6] (H69AR cells + 2 uM doxorubicin) was 1.31% (inactive). The inhibition is -7.07% (inactive) in assay [7] and -1.75% (inactive) in assay [8].

In the case of `CSc1nc(C)c(C(=O)Nc2ccccc2)c(C)c1C#N`, the viability in assay [1] is 100%; in assay [3], 100% (inactive); in assay [4] it was 91.7% (inactive); in assay [5] it was 94.2% (inactive); in assay [6] (setting [9]), 87.6%; in assay [6] (setting [10]), 94.2%. Moreover, the Her2 level in assay [2] is 76% (inactive). For the same molecule, the differential viability (reversal) in assay [6] (H69AR cells + 2 uM doxorubicin) is 6.57% (inactive). Moreover, the inhibition in assay [7] is -5.87% (inactive); in assay [8], -3.39% (inactive).

Turning to `CCOC(=O)C1=C(c2ccccc2)N2CCN=C2S1`, the viability in assay [1] was 94.5%; in assay [3], 94.5% (inactive); in assay [4], 100% (inactive); in assay [5], 94.8% (inactive); in assay [6] (setting [9]), 88.8%; in assay [6] (setting [10]), 94.8%. In assay [2], the Her2 level is 100% (inactive). For the same molecule, in assay [6] (H69AR cells + 2 uM doxorubicin), the differential viability (reversal) was 5.97% (inactive). Moreover, the values for the inhibition in assay [7] and in assay [8] were -0.93% (inactive) and -9.68% (inactive), respectively.

Take `COCCCn1c2nc3ccccc3nc2c2c(=O)n(-c3ccccc3OC)cnc21`: the viability in assay [1] was 97.5%; in assay [3], 97.5% (inactive); in assay [4], 97.8% (inactive); in assay [5], 73.7% (inactive); in assay [6] (setting [9]), 67.5%; in assay [6] (setting [10]), 73.7%. Besides, the Her2 level in assay [2] was 100% (inactive). The differential viability (reversal) in assay [6] (H69AR cells + 2 uM doxorubicin) is 6.27% (inactive). Moreover, the inhibition is -0.8% (inactive) in assay [7] and 4.75% (inactive) in assay [8].

`CC(=O)c1ccc(Oc2cc(C)nc(-n3nc(C)cc3C)n2)cc1`: the viability in assay [1] was 107%; in assay [3], 107% (inactive); in assay [4] it was 51.7% (inactive); in assay [5], 29.4% (active); in assay [6] (setting [9]) it was 66.2%; in assay [6] (setting [10]), 29.4%. In assay [2], the Her2 level is 96% (inactive). Besides, the differential viability (reversal) in assay [6] (H69AR cells + 2 uM doxorubicin) was -36.8% (inactive). For the same molecule, the results for the inhibition in assay [7] and in assay [8] were -5.87% (inactive) and -2.1% (inactive), respectively.

As a reminder, the viability is a read-out of living cells in per cent, often relative to untreated cells. Broadly, the inhibition is the drop in the measured response relative to a control, in per cent.
